ChEMBL document CHEMBL1133665, “Secondary amides of (R)-3,3,3-trifluoro-2-hydroxy-2-methylpropionic acid as inhibitors of pyruvate dehydrogenase kinase” (J Med Chem, 2000)
The source made the active and inactive calls. No cut-off for these calls is given here.

biological target: Pyruvate dehydrogenase kinase (Rattus norvegicus, UniProt Q63065+A6IPZ9+Q64536+O54937); test: Inhibitory activity tested against Pyruvate Dehydrogenase Kinase (PDHK) receptor from rats.; assay type: protein assay
Procedure, shortened: (§1)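 Commercial PDH complex used as the kinase-containing preparation. PDHK inhibition read spectrophotometrically as NADH production at 340 nm, measured with and without ATP. IC50 ± standard error, from purified substances.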

| Structure (SMILES) | IC50 |
| --- | --- |
| C[C@@](O)(C(=O)N1CCN(Cc2ccccc2)CC1)C(F)(F)F | 19.9 µM |
| C[C@@H]1CN(C(=O)[C@@](C)(O)C(F)(F)F)CCN1c1cc([N+](=O)[O-])ccn1 | 0.112 µM |
| O=C(NC1C2CC3CC(C2)CC1C3)C(O)(C(F)(F)F)C(F)(F)F (stereo not given) | 17 µM |
| CCC(C)(O)C(=O)Nc1ccccc1Cl (stereo not given) | 23 µM |
| C[C@@H]1CN(C(=O)[C@@](C)(O)C(F)(F)F)CCN1C(=O)c1ccc(C(=O)c2ccccc2)cc1 (stereo in doubt; 11g) | 0.034 µM |
| C[C@@](O)(C(=O)N1CCN(/C(=N/C#N)Oc2ccccc2)CC1)C(F)(F)F | 6 µM |
| C[C@@H]1CN(C(=O)[C@@](C)(O)C(F)(F)F)[C@@H](C)CN1C(=O)C1CCCCC1 | 0.013 µM |
| C[C@@](O)(C(=O)Nc1ccccc1Cl)C(F)(F)F | 0.3 µM |
| C[C@@](O)(C(=O)NC1C2CC3CC(C2)CC1C3)C(F)(F)F (stereo not given in full) | 0.3 µM |
| CC(C)(O)C(=O)N1CCC(Cc2ccccc2)CC1 | 150 µM |
| C[C@@H]1CN(C(=O)[C@@](C)(O)C(F)(F)F)CCN1Cc1ccccc1 | > 1 µM |
| CCC(O)(C(=O)Nc1ccccc1Cl)C(F)(F)F (stereo not given) | 20 µM |
| C[C@@H]1CN(Cc2ccccc2)[C@@H](C)CN1C(=O)[C@@](C)(O)C(F)(F)F | > 300 µM |
| C[C@@H]1CN(C(=O)[C@@](C)(O)C(F)(F)F)[C@@H](C)CN1S(=O)(=O)c1cccc2ccccc12 | 0.0045 µM |
| C[C@@](O)(C(=O)N1CCCN(c2cc(Cl)ccn2)CC1)C(F)(F)F | 2.59 µM |
| C[C@@H]1CN(C(=O)[C@@](C)(O)C(F)(F)F)CCN1C(=O)OCc1ccccc1 | 0.021 µM |
| O=C(NC1C2CC3CC(C2)CC1C3)C1(O)CC1 (stereo not given) | 15 µM |
| O=C(N1CCC(Cc2ccccc2)CC1)C1(O)CC1 | 260 µM |
| C[C@@](O)(C(=O)N1CCN(C(=O)c2cccc3ccccc23)CC1)C(F)(F)F | 5.02 µM |
| C[C@@H]1CN(C(=O)[C@@](C)(O)C(F)(F)F)CCN1C(=O)c1ccc(C(=O)c2ccccc2)cc1 (stereo in doubt; 11r) | 15 µM |

| Structure (SMILES) | IC50 |
| --- | --- |
| C[C@@](O)(C(=O)N1CCCN(C(=O)c2ccccc2)CC1)C(F)(F)F | 5.62 µM |
| CC(Cl)C(=O)N1CCC(Cc2ccccc2)CC1 (stereo not given) | 2.6 µM |
| CC(C)(O)C(=O)Nc1ccccc1Cl | 5 µM |
| C[C@@H]1CN(C(=O)[C@@](C)(O)C(F)(F)F)CCN1S(=O)(=O)c1ccc(C(C)(C)C)cc1 | 0.036 µM |
| C[C@](O)(C(=O)NC1C2CC3CC(C2)CC1C3)C(F)(F)F (stereo not given in full) | 11 µM |
| CC(O)(C(=O)N1CCC(Cc2ccccc2)CC1)C(F)(F)F (stereo not given) | 2.16 µM |
| CC(C)[C@H]1CN(C(=O)c2ccc(C#N)cc2)[C@H](C)CN1C(=O)[C@@](C)(O)C(F)(F)F | 17 µM |
| O=C(Nc1ccccc1Cl)C(Cl)Cl | 47 µM |
| COC(=O)c1ccc(C(=O)N2C[C@H](C)N(C(=O)[C@@](C)(O)C(F)(F)F)C[C@H]2C)cc1 | 0.019 µM |
| C[C@@H]1CN(C(=O)[C@@](C)(O)C(F)(F)F)CCN1C(=O)C1CCCCC1 | 0.064 µM |
| COC(=O)N1CCC(Cc2ccccc2)CC1 | 1000 µM |
| CC(O)C(=O)N1CCC(Cc2ccccc2)CC1 (stereo not given) | 310 µM |
| CCC(O)(C(=O)NC1C2CC3CC(C2)CC1C3)C(F)(F)F (stereo not given) | 14 µM |
| C/N=C(/S)N1CCC(Cc2ccccc2)CC1 | 560 µM |
| Cc1cc(C)c(S(=O)(=O)N2CCN(C(=O)[C@@](C)(O)C(F)(F)F)C[C@H]2C)c(C)c1 | 0.039 µM |
| C[C@@H]1CN(S(=O)(=O)c2cccc3ccccc23)[C@@H](C)CN1C(=O)[C@@](C)(O)C(F)(F)F | 49 µM |
| C[C@@H]1CN(C(=O)[C@@](C)(O)C(F)(F)F)CCN1/C(=N/C#N)Oc1ccccc1 | 0.049 µM |
| C/N=C(\S)N1CC=C(C(C)(C)C)CC1 | 180 µM |
| C[C@@H]1CN(C(=O)[C@@](C)(O)C(F)(F)F)[C@@H](C)CN1C(=O)c1ccc(C(=O)c2ccccc2)cc1 | 0.0198 µM |
| CC1CCCCN1C(=O)[C@@](C)(O)C(F)(F)F (stereo not given in full) | 2 µM |

| Structure (SMILES) | IC50 |
| --- | --- |
| C[C@@](O)(C(=O)N1CCN(S(=O)(=O)c2ccccc2)CC1)C(F)(F)F | 5.56 µM |
| C[C@@](O)(C(=O)N1CCCN(Cc2ccccc2)CC1)C(F)(F)F | 47 µM |
| C[C@@H]1CN(C(=O)[C@@](C)(O)C(F)(F)F)CCN1C(=O)c1ccccc1 | 0.173 µM |
| C[C@@](O)(C(=O)NC1CCCCC1)C(F)(F)F | 6.2 µM |
| CC(C)(O)C(=O)NC1C2CC3CC(C2)CC1C3 (stereo not given) | 10 µM |
| CC(O)(C(=O)N1CCCCC1)C(F)(F)F (stereo not given) | 23.9 µM |
| C[C@@](O)(C(=O)N1CCN(C(=O)c2ccccc2)CC1)C(F)(F)F | 31.7 µM |
| CN(C)C(=O)N1CCC(Cc2ccccc2)CC1 | 416 µM |
| C[C@@](O)(C(=O)N1CCN(c2cc([N+](=O)[O-])ccn2)CC1)C(F)(F)F | 2.84 µM |
| C[C@](O)(C(=O)Nc1ccccc1Cl)C(F)(F)F | 9.8 µM |
| C[C@@H]1CN(C(=O)[C@@](C)(O)C(F)(F)F)[C@@H](C)CN1C(=O)c1cc(Cl)cc(Cl)c1 | 0.0033 µM |
| O=C(C(Cl)Cl)N1CCC(Cc2ccccc2)CC1 | 0.179 µM |
| C[C@@H]1CN(C(=O)[C@@](C)(O)C(F)(F)F)CCN1C(=O)c1cc(Cl)cc(Cl)c1 | 0.028 µM |
| C[C@@H]1CN(C(=O)[C@@](C)(O)C(F)(F)F)[C@@H](C)CN1C(=O)OCc1ccccc1 | 0.0143 µM |
| C[C@@](O)(C(=O)N1CCN(C(=O)c2ccc(C#N)cc2)CC1)C(F)(F)F | 6.7 µM |
| O=C(N1CCC(Cc2ccccc2)CC1)C(Cl)(Cl)Cl | 30 µM |
| CCCC1CCN(C(=O)[C@@](C)(O)C(F)(F)F)CC1 | 3.1 µM |
| CCCC1CCN(C(=O)[C@](C)(O)C(F)(F)F)CC1 | 75 µM |
| C[C@@H]1CN(C(=O)[C@@](C)(O)C(F)(F)F)[C@@H](C)CN1/C(=N/C#N)Oc1ccccc1 | 0.0091 µM |

system: Rattus norvegicus; test: In vivo %control of lactate in normal Sprague-Dawley rats after 2 hr at a dose of 30 umol/Kg; assay type: functional
Procedure, shortened: (§2)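 Male Sprague-Dawley rats, about 200 g, randomly assigned to groups (n = 6/group) and fasted 24 h. Single oral dose of compound in 0.5% carboxymethylcellulose/0.2% Tween-80 (1 mL/100 g), or vehicle alone. Blood taken 2 h post-dose into heparin/fluoride tubes; lactate measured on a biochemistry analyzer. Expressed as percent of vehicle control; groups compared by two-tailed unpaired t-test.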

| Structure (SMILES) | Control |
| --- | --- |
| C[C@@H]1CN(C(=O)[C@@](C)(O)C(F)(F)F)CCN1C(=O)c1ccc(C(=O)c2ccccc2)cc1 (stereo in doubt; 11g) | 66% |
| C[C@@H]1CN(C(=O)[C@@](C)(O)C(F)(F)F)CCN1C(=O)C1CCCCC1 | 77% |
| C[C@@H]1CN(C(=O)[C@@](C)(O)C(F)(F)F)CCN1/C(=N/C#N)Oc1ccccc1 | 65% |

species: Homo sapiens; test: Effective concentration required to increase the oxidation of lactate in cellular assay using Human Skin Fibroblasts; assay type: functional
Procedure, shortened: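 Human fibroblasts harvested with trypsin 2-4 days post-confluence and assayed in suspension ((3.5-5) × 10^5 cells per tube) with test compound or solvent control. Equilibrated at 37 °C, then started with DMEM-S containing 25 µM lactate and 0.2 µCi/mL d,l-[1-14C]lactate. Gassed with 95% O2/5% CO2 and shaken 25 min at 37 °C. Stopped with TCA; released 14CO2 trapped and counted by scintillation. EC50 ± standard error.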

| Structure (SMILES) | EC50 |
| --- | --- |
| C[C@@H]1CN(C(=O)[C@@](C)(O)C(F)(F)F)CCN1C(=O)c1ccc(C(=O)c2ccccc2)cc1 (stereo in doubt; 11g) | 0.473 µM |
| C[C@@](O)(C(=O)Nc1ccccc1Cl)C(F)(F)F | 5.4 µM |
| CC(O)(C(=O)N1CCC(Cc2ccccc2)CC1)C(F)(F)F (stereo not given) | 29 µM |
| O=C(C(Cl)Cl)N1CCC(Cc2ccccc2)CC1 | 1.12 µM |

system: Rattus norvegicus; test: In vivo %control of lactate in normal Sprague-Dawley rats after 2 hr at a dose of 300 umol/Kg; Not active; assay type: functional, organism-based; procedure, shortened: as §2

| Structure (SMILES) | NA |
| --- | --- |
| C[C@@](O)(C(=O)Nc1ccccc1Cl)C(F)(F)F | inactive |
| C[C@@](O)(C(=O)NC1C2CC3CC(C2)CC1C3)C(F)(F)F (stereo not given in full) | inactive |
| CC(O)(C(=O)N1CCC(Cc2ccccc2)CC1)C(F)(F)F (stereo not given) | inactive |
| O=C(C(Cl)Cl)N1CCC(Cc2ccccc2)CC1 | inactive |

system: Rattus norvegicus; test: In vivo %control of lactate in normal Sprague-Dawley rats after 2 hr at a dose of 30 umol/Kg; Not active; assay type: functional, organism-based; procedure, shortened: as §2

| Structure (SMILES) | NA |
| --- | --- |
| C[C@@H]1CN(C(=O)[C@@](C)(O)C(F)(F)F)CCN1c1cc([N+](=O)[O-])ccn1 | inactive |
| C[C@@H]1CN(C(=O)[C@@](C)(O)C(F)(F)F)[C@@H](C)CN1S(=O)(=O)c1cccc2ccccc12 | inactive |

biological target: Pyruvate dehydrogenase kinase (Rattus norvegicus) (UniProt Q63065+A6IPZ9+Q64536+O54937); test: Inhibition of Pyruvate Dehydrogenase Kinase (PDHK) receptor from rats; Inactive; assay type: protein assay; procedure, shortened: as §1

| Structure (SMILES) | IA |
| --- | --- |
| CC(C)NC(=O)N1CCC(Cc2ccccc2)CC1 | inactive |
| CCCC1CCN(C(=O)C(C)(OC)C(F)(F)F)CC1 (stereo not given) | inactive |
| CNS(=O)(=O)N1CCC(Cc2ccccc2)CC1 | inactive |
| CNS(=O)(=O)NC1C2CC3CC(C2)CC1C3 (stereo not given) | inactive |
| CC(Oc1ccccc1)(C(=O)NC1CCCCC1)C(F)(F)F (stereo not given) | inactive |
| CC(=O)C(=O)NC1C2CC3CC(C2)CC1C3 (stereo not given) | inactive |
| CC1(C(F)(F)F)OC(=O)N(C2CCCCC2)C1=O (stereo in doubt; 8) | inactive |
| C[C@@H]1CN(Cc2ccccc2)[C@@H](C)CN1C(=O)[C@@](C)(O)C(F)(F)F | inactive |
| COC(C)(C(=O)Nc1ccccc1Cl)C(F)(F)F (stereo not given) | inactive |
| C[C@@H]1CN(C(=O)[C@@](C)(O)C(F)(F)F)CCN1 | inactive |
| CC(C)CC(Cl)C(=O)N1CCC(Cc2ccccc2)CC1 (stereo not given) | inactive |
| CC(=O)N1CCCCC1 | inactive |
| COC(C)(C(=O)NC1C2CC3CC(C2)CC1C3)C(F)(F)F (stereo not given) | inactive |
| C[C@@](O)(C(=O)N1CCNCC1)C(F)(F)F | inactive |
| O=C(Nc1ccc(Cl)cc1)N1CCC(Cc2ccccc2)CC1 | inactive |
| CNS(=O)(=O)Nc1ccccc1Cl | inactive |
| CC1(C(F)(F)F)OC(=O)N(C2CCCCC2)C1=O (stereo in doubt; 9) | inactive |
| CNC(=O)N1CCCCC1 | inactive |
